Assay results published in ChEMBL document CHEMBL4028848, “Discovery of N-{4-[5-(4-Fluorophenyl)-3-methyl-2-methylsulfanyl-3H-imidazol-4-yl]-pyridin-2-yl}-acetamide (CBS-3595), a Dual p38α MAPK/PDE-4 Inhibitor with Activity against TNFα-Related Diseases” (J Med Chem, 2017).
The source made the active and inactive calls. No cut-off for these calls is given here.

How the values were obtained:
[1] = Fraction unbound in human plasma; assay type: ADME, cell-free
How it was run: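 Plasma protein binding measured in human, Sprague–Dawley rat and Cynomolgus monkey plasma at 1, 10 and 30 μM compound. Reported as unbound fraction (%).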

Rattus norvegicus [2] = experiment: In vivo inhibition of P38 MAPKalpha in Lewis rat assessed as decrease in LPS-stimulated TNFalpha level in serum at 10 mg/kg, po pretreated for 1 hr followed by LPS addition measured after 1.5 hrs post dose relative to control; assay type: functional
How it was run: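 Lewis rats, n = 8/group: females dosed orally at 10 mg/kg at −1, −3 or −5 h relative to LPS challenge, plus one male group dosed at −1 h. Male and female vehicle controls were given at −1 h. Serum TNFα was measured after LPS and compared with vehicle.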

[3] = target: Mitogen-activated protein kinase 14 (Homo sapiens, UniProt Q16539); experiment: Inhibition of p38alpha MAPK (unknown origin)
Chain of Mitogen-activated protein kinase 14 (Q16539 whole entry): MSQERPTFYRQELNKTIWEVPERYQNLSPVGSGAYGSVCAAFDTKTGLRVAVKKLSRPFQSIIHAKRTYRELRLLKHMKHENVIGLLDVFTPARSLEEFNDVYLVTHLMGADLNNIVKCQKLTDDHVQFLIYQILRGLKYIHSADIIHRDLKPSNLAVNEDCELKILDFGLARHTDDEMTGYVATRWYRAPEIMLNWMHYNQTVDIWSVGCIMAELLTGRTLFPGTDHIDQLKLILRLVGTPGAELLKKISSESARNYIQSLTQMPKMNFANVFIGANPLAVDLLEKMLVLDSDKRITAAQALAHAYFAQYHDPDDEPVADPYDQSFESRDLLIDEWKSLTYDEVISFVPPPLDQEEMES

Liver [4] = experiment: Drug level in human liver microsomes treated with CBS-3595 at 10 to 100 uM; assay type: ADME, microsome
How it was run: (§1)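 Test compound incubated at 10, 30 and 100 μM with liver microsomes from rat, Cynomolgus monkey or human, and metabolites monitored.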

Liver [5] = experiment: Drug level in rat liver microsomes treated with CBS-3595 at 10 to 100 uM; assay type: ADME, microsome; how it was run: as §1
[6] = Drug level in cynomolgus monkey liver microsomes treated with CBS-3595 at 10 to 100 uM; assay type: ADME, Macaca fascicularis, microsome; how it was run: as §1
[7] = Apparent permeability in human Caco2 cells at 10 uM; assay type: ADME, cell-based; conditions: Caco-2
Homo sapiens [8] = organism: Homo sapiens; experiment: Inhibition of PDE4 in LPS-stimulated human whole blood assessed as decrease in leukotriene B4 level in plasma
Homo sapiens [9] = organism: Homo sapiens; experiment: Inhibition of PDE4 in human U937 cells assessed as [3H]cAMP hydrolysis at 1 uM relative to control; assay type: cell-based
[10] = Cmax in human at 0.5 mg, po administered as single dose; assay type: ADME, organism-based; set-up: dose 0.5 mg, route oral; conditions: in vivo
Homo sapiens [11] = experiment: AUC (infinity) in human assessed as roflumilast N-oxide formation at 0.5 mg, po administered as single dose; assay type: ADME, organism-based; set-up: dose 0.5 mg, route oral, time infinity; conditions: in vivo
[12] = AUC (infinity) in human at 0.5 mg, po administered as single dose; assay type: ADME, organism-based; set-up: dose 0.5 mg, time infinity, route oral; conditions: in vivo
Homo sapiens [13] = experiment: Cmax in human assessed as roflumilast N-oxide formation at 0.5 mg, po administered as single dose; assay type: ADME, organism-based; set-up: dose 0.5 mg, route oral; conditions: in vivo
Rattus norvegicus [14] = experiment: In vivo inhibition of P38 MAPKalpha in Sprague-Dawley rat assessed as decrease in LPS-stimulated TNFalpha level in serum at 3 mg/kg, po pretreated for 1 hr followed by LPS addition measured after 2 hrs relative to control; assay type: functional
Rattus norvegicus [15] = experiment: In vivo inhibition of P38 MAPKalpha in Lewis rat assessed as decrease in LPS-stimulated TNFalpha level in serum at 30 mg/kg pretreated for 3 hrs followed by LPS addition measured after 1.5 hrs post dose; assay type: functional, organism-based
Rattus norvegicus [16] = experiment: In vivo inhibition of P38 MAPKalpha in Lewis rat assessed as decrease in LPS-stimulated TNFalpha level in serum at 30 mg/kg pretreated for 1 hrs followed by LPS addition measured after 1.5 hrs post dose; assay type: functional, organism-based

In the case of `O=C(Nc1c(Cl)c[n+]([O-])cc1Cl)c1ccc(OC(F)F)c(OCC2CC2)c1`, the fraction unbound [1] is reported as 0.04.

`CCc1nc(-c2cccc(C)c2)c(-c2ccnc(NC(=O)c3ccccc3)c2)s1` [TAK-715] gave an inhibition in vivo at 10 mg/kg (Rattus norvegicus [2]) of 6%.

`CC(=O)Nc1cc(-c2c(-c3ccc(F)cc3)nc([S@@+](C)[O-])n2C)ccn1` showed an IC50 [3] of 129 nM.

For `CC(=O)Nc1cc(-c2c(-c3ccc(F)cc3)nc(S(C)(=O)=O)n2C)ccn1`, the Drug metabolism (Liver [4]) was “Metabolite_Detected”, the Drug metabolism (Liver [5]) was “Metabolite_Detected” and the Drug metabolism [6] was “Metabolite_Detected”.

For `CC(C)NCC(O)COc1cccc2ccccc12` (centres undefined) [PROPRANOLOL], the Papp at 10 µM [7] was 71.1 ×10⁻⁶ cm/s.

With `O=C(Nc1c(Cl)cncc1Cl)c1ccc(OC(F)F)c(OCC2CC2)c1` [ROFLUMILAST] the inhibition in vivo at 10 mg/kg (Rattus norvegicus [2]) was 67%, the fraction unbound [1] was 0.02 and the inhibition (Homo sapiens [8]) was “Dose-dependent effect”. It also gave an inhibition (Homo sapiens [9]) of 94%, a Cmax [10] of 13.1 nM and an AUC (Homo sapiens [11]) of 0.8379 µM·h. The AUC(0-inf) [12] was 0.0868 µM·h and the Cmax (Homo sapiens [13]) was 22.4 nM.

For `C[S+]([O-])c1ccc(-c2nc(-c3ccc(F)cc3)c(-c3ccncc3)[nH]2)cc1` (centres undefined) [SB-203580], the inhibition (Homo sapiens [8]) was “inactive”, the inhibition in vivo at 3 mg/kg (Rattus norvegicus [14]) was 37% and the inhibition (Rattus norvegicus [15]) was “Active”. The inhibition (Rattus norvegicus [16]) was “Active”.
